# TRPC6 act = activates the mouse TRPC6 cation channel | actives 0.13% (n = 310,000) | Q61143 | HEK293-TRPC6 membrane potential dye fluorescence; stronger effect = higher value | AID 2550 | B-score at 10 µM;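 active = B-score of the integrated fluorescence ratio above library mean plus 3 SD, and starting fluorescence ratio within library mean plus 5 SD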;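 note: higher score means more depolarization so channel activation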
# TRPC6 inh = blocks the mouse TRPC6 cation channel; Q61143; HEK293-TRPC6, membrane potential dye, ACh-evoked depolarization; stronger effect = lower value; B-score at 10 µM; actives 1.1% (n = 310,000);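 active = B-score under library mean minus 3 SD, initial fluorescence not abnormally high, positive integrated signal ratio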;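 note: B-score derived from integrated fluorescence ratio over the kinetic read; more negative B-score means stronger inhibition of depolarization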
# TRPC4 potent = TRPC4 (mouse) allosteric potentiation; Q9QUQ5; HEK293 TRPC4beta/mu-opioid, DAMGO EC20, Fluo-4 Ca2+ flux; stronger effect = higher value; B-score at 10 µM; actives 0.42% (n = 310,000);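 active = B-score of calcium response area above 5 SD of library B-scores, with initial fluorescence ratio within 5 SD of library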;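 note: B-score of integrated fluorescence ratio over time as area under calcium response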
# Target sequence (Q9QUQ5 whole entry, looked up): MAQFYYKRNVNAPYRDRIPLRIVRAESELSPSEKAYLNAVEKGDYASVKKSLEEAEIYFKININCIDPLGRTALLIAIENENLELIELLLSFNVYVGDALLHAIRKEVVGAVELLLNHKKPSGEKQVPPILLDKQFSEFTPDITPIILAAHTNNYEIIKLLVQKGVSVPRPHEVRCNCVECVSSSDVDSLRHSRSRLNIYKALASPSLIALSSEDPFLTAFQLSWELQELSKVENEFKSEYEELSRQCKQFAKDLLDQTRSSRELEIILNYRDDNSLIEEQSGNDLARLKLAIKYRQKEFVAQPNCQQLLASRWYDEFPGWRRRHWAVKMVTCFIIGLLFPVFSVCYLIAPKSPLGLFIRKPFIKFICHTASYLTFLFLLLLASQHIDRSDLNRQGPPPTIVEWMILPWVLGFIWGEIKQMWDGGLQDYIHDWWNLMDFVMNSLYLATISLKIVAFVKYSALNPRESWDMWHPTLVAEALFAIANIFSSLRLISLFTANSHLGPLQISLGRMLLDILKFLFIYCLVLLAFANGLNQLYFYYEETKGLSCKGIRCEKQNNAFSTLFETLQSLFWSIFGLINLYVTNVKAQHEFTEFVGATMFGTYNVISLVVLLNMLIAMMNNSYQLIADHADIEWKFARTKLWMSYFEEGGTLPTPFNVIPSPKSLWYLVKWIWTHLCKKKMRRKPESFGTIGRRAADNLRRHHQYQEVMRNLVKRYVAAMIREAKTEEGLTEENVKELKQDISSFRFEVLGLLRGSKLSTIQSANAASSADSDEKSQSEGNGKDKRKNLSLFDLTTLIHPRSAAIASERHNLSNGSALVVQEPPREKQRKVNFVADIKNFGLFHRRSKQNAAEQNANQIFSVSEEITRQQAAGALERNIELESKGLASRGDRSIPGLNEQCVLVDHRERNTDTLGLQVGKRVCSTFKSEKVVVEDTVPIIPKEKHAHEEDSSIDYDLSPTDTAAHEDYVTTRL
# Kir21 block = Kir2.1 (mouse) channel inhibition. B-score at 10 µM. HEK293-Kir2.1, FluxOR thallium flux fluorescence; stronger effect = lower value. AID 1672. actives 0.85% (n = 310,000). P35561;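 active = fluorescence ratio B-score at or below minus 3 SD of library scores, with starting-brightness B-score within 2 SD, cut at about -4.2 in these data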;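 note: channel flux triggered by added potassium and thallium sulfate stimulus; B-score of peak minus minimum fluorescence over baseline after thallium stimulus; more negative B-score means stronger Kir2.1 block with less thallium influx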
# TRPC4 agonist = opens the mouse TRPC4 cation channel; Q9QUQ5; AID 2237; HEK293 TRPC4beta/mu-opioid, Fluo4 calcium fluorescence; stronger effect = higher value; B-score at 10 µM; actives 0.49% (n = 310,000);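 active = B-score above 5 SD of library B-scores, and initial fluorescence ratio not above library mean plus 5 SD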;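 note: positive B-score marks a calcium rise read as TRPC4 activation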
#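 Material: TRPC4beta and mu-opioid receptor HEK293 stable cells | Incubation: 45 min room-temperature Fluo4 loading, 110 s read | Detection: Kinetic Fluo4 calcium fluorescence | Measure: Integrated baseline-normalised fluorescence ratio, converted to per-well B score | Benchmarks: Low control buffer alone, high control maximal DAMGO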
# TRPC4 block = blocks the mouse TRPC4 cation channel. Q9QUQ5. HEK293 TRPC4beta/mu-opioid, DAMGO-evoked Fluo4 calcium flux; stronger effect = lower value. B-score at 10 µM. actives 0.39% (n = 300,000);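 active = B-score over 3 SD under the library average, no early fluorescence shift, positive overall ratio signal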
#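 System: stable TRPC4beta/mu-opioid receptor HEK293 cells; Dosing: single-point compound dosing; Measured by: Fluo4 Ca2+ flux fluorescence; Read-out basis: per-well B score of integrated baseline-normalized Fluo4 ratio.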
# TRPC4 spec 2 = second selectivity test of TRPC6 inhibitors: effect on mouse TRPC4 | shares compounds with TRPC6 inh | HEK293 TRPC4/MOR, membrane potential dye fluorescence; channel activated by saturating DAMGO dose | inhibition, % at 10 µM | actives 42% (n = 920) | AID 2776;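 active = compounds whose fluorescence signal differed from control wells by over 3 SD, either direction, in both duplicate plates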
# TRPC4 spec = tests whether TRPC6 inhibitors also affect mouse TRPC4; shares compounds with TRPC6 inh; HEK293 TRPC4/mu-opioid, membrane potential fluorescence; activity change, negative = inhibition, % at 10 µM; actives 61% (n = 920);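 active = rise or fall in signal beyond 3 SD of buffer-only wells in both replicate plates, either sign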;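 note: integrated kinetic ratio of fluorescence range over baseline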
# HEK293 MPD ctr 2-1 = parental HEK293 nonspecific activity of TRPC6 inhibitors, second screen. AID 2779. actives 31% (n = 920). signal change vs control, % at 10 µM. shares compounds with TRPC6 inh. parental HEK293 membrane potential dye fluorescence; maximal acetylcholine challenge after compound addition;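 active = membrane potential signal moving either way by over 3 SD of the maximum-effect control, in both duplicate plates, meaning non-specific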
# HEK293 MPD ctr-1 = parental HEK293 nonspecific activity of TRPC6 inhibitors. shares compounds with TRPC6 inh. parental HEK293 membrane potential dye fluorescence. membrane potential signal change, % at 10 µM. actives 60% (n = 920). AID 2780;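 active = membrane potential signal shifting up or down by more than 3 SD of buffer-only wells, on both duplicate plates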
# HEK293 MPD ctr-2 = checks TRPC6 modulator effects in parental HEK293 cells; shares compounds with TRPC6 inh; membrane potential dye fluorescence; membrane potential signal change, % at 10 µM; actives 51% (n = 2,400);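 active = membrane potential signal moves up or down beyond 5 SD from buffer-only wells, on both duplicate plates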
# HEK293 MPD ctr 2-2 = second check of TRPC6 modulator effects in parental HEK293 cells; shares compounds with TRPC6 inh; membrane potential dye fluorescence; after compound, maximal acetylcholine stimulation; inhibition, % at 10 µM; actives 14% (n = 2,400);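 active = membrane potential signal drops by more than 5 SD from the mean control signal, in both duplicate plates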;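 note: plate controls were acetylcholine ECmax control wells for no effect and buffer only wells for full effect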
# TRPC4/MOR mod = mouse TRPC4 off-target activity of TRPC6 modulators; shares compounds with TRPC6 inh; HEK293 TRPC4/mu-opioid, membrane potential fluorescence; percent change from control (negative = decrease, positive = increase), % at 10 µM; actives 69% (n = 2,400);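 active = membrane potential signal moved up or down beyond 5 SD of buffer control wells, in both duplicate plates, actives on both sides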;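 note: plate controls were assay buffer wells for no effect and DAMGO maximal-effect wells for full effect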
# TRPC4 ctr inh 2 = mouse TRPC4 off-target activity of TRPC6 modulators, second screen. shares compounds with TRPC6 inh. HEK293 TRPC4/mu-opioid, membrane potential dye fluorescence; stimulated with maximal-effect DAMGO. inhibition, % at 10 µM. actives 55% (n = 2,400);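 active = drop in membrane potential signal beyond 5 SD of the control wells in both duplicate plates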;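 note: TRPC4 counter screen for TRPC6 hits run under conditions tuned for TRPC6 not TRPC4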
# TRPC6 inh conf = mouse TRPC6 inhibitor confirmation | shares compounds with TRPC6 inh | HEK293-TRPC6, membrane potential dye, ACh-evoked depolarization | inhibition, % at 10 µM | actives 43% (n = 3,300);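 active = fluorescence ratio falls more than 5 SD below the full-stimulation control mean, in both duplicate runs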;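 note: integrated fluorescence ratio of peak minus minimum over baseline after agonist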
# TRPC6 act confirm = mouse TRPC6 activator confirmation; shares compounds with TRPC6 inh; HEK293-TRPC6 membrane potential dye fluorescence, FDSS; activation, % at 10 µM; actives 11% (n = 2,800); AID 488961;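 active = ratio signal rise beyond 5 SD above unstimulated control wells' mean, seen in both duplicate runs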;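 note: plate controls were buffer EC0 wells for no effect and acetylcholine ECmax response for full effect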
# Numbers without * were called inactive; i = inactive; nt = no result shown. A selection: hits, their analogues and other compounds. The true share with any hit is near 2.9%.
SMILES,TRPC6 act,TRPC6 inh,TRPC4 potent,Kir21 block,TRPC4 agonist,TRPC4 block,HEK293 MPD ctr-2,HEK293 MPD ctr 2-2,TRPC4/MOR mod,TRPC4 ctr inh 2,TRPC6 inh conf,TRPC6 act confirm,others
NC(=O)Cn1c(=O)n(Cc2ccccc2)c(=O)c2cccnc21,i,i,i,-2.1,i,i,nt,nt,nt,nt,nt,nt,
CCOc1ccc(NC(=O)CC(Cc2cc(C)cc(C)c2)C(=O)O)cc1 (stereo unspecified),i,-5.6*,i,0.79,i,i,i,i,i,i,i,i,
CCNC(=S)N1CCN(C(c2ccccc2)c2ccccc2)CC1,i,-5.2*,i,0.64,68*,i,i,i,66%*,74%*,i,i,
Cc1ccccc1CC1(CO)CCCN(Cc2ccn[nH]2)C1 (stereo unspecified),i,i,i,-0.94,i,i,nt,nt,nt,nt,nt,nt,
CCN1CCN(c2nn3c(=O)c4ccccc4nc3c3ccccc23)CC1,i,-5.3*,i,0.21,i,i,i,i,i,52%*,42%*,i,
COc1ccccc1CNc1cc(C)ccn1,i,i,i,1.7,i,i,nt,nt,nt,nt,nt,nt,
COc1ccc2nc(C)cc(NCCN3CCOCC3)c2c1,i,-9.5*,i,1.1,i,i,-328%*,88%*,-64%*,54%*,65%*,i,
CCc1cc(-c2[nH]ncc2-c2ccc3c(c2)OCO3)c(O)cc1O,i,-5.3*,i,-3.8,i,i,i,i,i,70%*,65%*,i,
Cc1cc(NCCCn2ccnc2)n2nc(-c3ccc(Cl)cc3)cc2n1,i,-11*,i,-1.7,i,i,i,100%*,20%*,54%*,54%*,i,
CCN(CC)CCNc1nc(-n2nc(C)cc2C)nc2sc3c(c12)CC(C)(C)OC3,i,-6.3*,i,-3.5,i,i,i,i,i,40%*,i,i,

# Assay outcomes deposited in PubChem BioAssay by Johns Hopkins Ion Channel Center.
